XBP1 UPR activ = adaptive UPR (XBP1) activation; CHO-XBP1 luciferase reporter, IRE1-XBP1 UPR activation, luminescence; percent of tunicamycin response, DMSO as zero; activation, % at 20 µM; 0.33% of 330,000 active;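 active = versus positive control, 20 µM dose yields 30% or more activation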;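 note: 100% = tunicamycin at 10 µg/mL and 0% = DMSO only wells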
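Material: CHO cell line with stable XBP1 luciferase reporter; schedule: 16-18 h cell attachment at 37 °C, then 6 h compound exposure; signal: glow luminescence from Steady-Glo reagent; medium: serum-containing F12 medium, 10% FBS; benchmarks: tunicamycin 10 µg/mL and vehicle-only wells; read-out: percent activation relative to tunicamycin reference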
CHOP inhibitor = CHOP inhibition in unfolded protein response. CHO-K1 CHOP-promoter luciferase, tunicamycin-induced, 15-18 h. inhibition, % at 10 µM. 3.8% of 220,000 active;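 active = compounds that reduced the stress-induced luciferase reporter signal by more than about 70% of percent inhibition, limit read from the data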;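 note: 0% = tunicamycin plus vehicle and 100% = wells without tunicamycin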
UPR CHOP act = activators of apoptotic arm of unfolded protein response (CHOP) | CHO-CHOP luciferase reporter, UPR activation, luminescence; percent of tunicamycin response over DMSO baseline | activation, % at 10 µM | 0.34% of 330,000 active;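 active = at 10 µM dose, activation of 40% or more, normalized to positive control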;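 note: 100% = tunicamycin at 10 µg/mL and 0% = DMSO alone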
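Test system: CHO-CHOP cells, stable luciferase reporter of PERK-eIF2a-CHOP signalling | Quantity: 500 CHO-CHOP cells per well | Buffer or medium: F12 plus 10% serum | Compound dosing: 10 µM single point, 0.5% DMSO | Schedule: 6 h compound treatment, 37 °C | Signal: Luciferase luminescence | Control set: Tunicamycin high control, DMSO low control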
FXN GAA850 act = increases GAA850 frataxin promoter reporter activity. 0.56% of 360,000 active. AID 540364. activation, % at 6 µM. HEK293 lucGAA850 FXN promoter luciferase reporter, 24 h; percent of 10 µM SAHA response;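 active = activation above the average of all compounds screened plus 3 SD, cutoff fixed separately per campaign, cut at about 7.5% in these data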;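 note: 0% = DMSO wells and 100% = 10 µM SAHA wells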
GAA30 FXN cntr = activates GAA30 frataxin promoter, counter-screen for GAA850 activators. shares compounds with FXN GAA850 act. HEK293 lucGAA30 FXN promoter luciferase, 24 h; DMSO = 0%, 5 µM ipriflavone = 100%. activation, % at 6 µM. 66% of 1,900 active;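 active = mean activation above the mean of solvent-only control wells plus 3 SD, cut at about 22% in these data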;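 note: counterscreen of GAA850 promoter hits where activity marks nonselective or luminescence artifacts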
FXN GAA850 conf = confirmation of GAA850 frataxin (FXN) promoter activators. AID 588351. shares compounds with FXN GAA850 act. activation, % at 6 µM. HEK293 lucGAA850 FXN promoter luciferase reporter, 24 h; 100% = activation by SAHA. 86% of 1,900 active;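 active = mean activation above a set limit taken from the primary screen, cut at about 8% in these data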;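 note: 0% = DMSO wells and 100% = 10 µM SAHA wells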
Numbers without * were called inactive; . = no result given. This is one part of a sample in which hits are shown more often than they occur.

SMILES | XBP1 UPR activ | CHOP inhibitor | UPR CHOP act | FXN GAA850 act | GAA30 FXN cntr | FXN GAA850 conf
COC(=O)[C@@]1(C)[C@H]2C(=O)N(Cc3ccccc3)C(=O)[C@H]2[C@H]2CN=C(SCc3ccc(C)cc3)N21 | 1 | . | 4 | 10* | 32* | 12*
NC(=S)N/N=C/c1cn(-c2ccccc2)nc1-c1cccnc1 | 0 | -11 | 2 | 7.8* | 63* | 19*
CC1=CC(C)(C)N2C(=O)C3(C(C#N)=C(N)OC4=C3C(=O)CCC4)c3c(C)c(C)cc1c32 (configuration not stated) | 0 | 50 | 1 | -2 | . | .
O=Nc1c(-c2ccccc2)n(O)[n+]([O-])c1-c1ccccc1 | . | . | . | 8.9* | 75* | 36*
O=C(NC(=S)Nc1cccnc1Cl)c1ccco1 | 5 | 5 | 2 | 7.8* | 64* | 20*
O=C(/C=C/c1ccccc1)/C=C/c1ccccc1 | 6 | 98* | 10 | 7.9* | 32* | 30*
Cc1csc(NC(=O)CSc2ccccc2F)n1 | -3 | -8 | 11 | 12* | 78* | 25*
COc1ccc(Cl)cc1CC1(C)C(=O)Nc2ccc(S(=O)(=O)NC3CCCCC3)cc21 (configuration not stated) | . | . | . | 16* | 9 | 13*
CCN(Cc1ccccc1)S(=O)(=O)c1ccc(C(=O)N(CCCN(C)C)c2nc3cc(C)cc(C)c3s2)cc1 | 18 | . | 24 | 1 | . | .
COc1cccc(-c2sc3ccccc3c2-c2ccc(OCCN3CCCC3)cc2)c1 | 25 | . | 3 | 1 | . | .
CN1CCN(C2CCN(Cc3ccc(O)c4ncccc34)CC2)CC1 | -1 | . | -1 | 1 | . | .
O=C(Nc1csc([N+](=O)[O-])c1)Nc1c(Cl)cccc1Cl | -2 | 2 | -2 | 1 | . | .
Cc1nn(Cc2ccccc2)c(C)c1NC(=O)CCCn1nc(C)c([N+](=O)[O-])c1C | -2 | 15 | 0 | 8.4* | 7 | 1
NC(=O)c1ccsc1NC(=O)CSc1ccccc1F | -1 | 2 | 4 | 8.2* | 89* | 27*
Nc1ccn(CCCNC2CCN(Cc3ccccc3)CC2)c(=O)n1 | . | . | . | -1 | . | .
Cc1ccc(C2CC(c3ccco3)n3ncnc3N2)cc1 (configuration not stated) | 3 | -1 | 2 | 11* | 12 | 6
CCN(C[C@H]1N[C@@](CC)(C(=O)OC)[C@H]2C(=O)N(Cc3ccccc3)C(=O)[C@@H]12)S(=O)(=O)c1ccc(OC)cc1 | -2 | . | -2 | 11* | 12 | 9.0*
CC1(C(=O)NS(=O)(=O)c2ccc(Cl)s2)CCN1C(=O)Cc1ccc(-c2ccccc2)cc1 (configuration not stated) | . | . | . | 1 | . | .
CC1(C)CC(=O)C=C(c2cccc3c2oc2ccccc23)C1 | 5 | . | 2 | 9.6* | 61* | 26*
COc1ccc(Cn2c(=O)[nH]c3cc(C(=O)N4CCN(c5ccccc5OC)CC4)ccc3c2=O)cc1 | -5 | . | 5 | -1 | . | .
COc1ccc([C@H]2C[C@@H](O)[C@H](n3cc(C4CC4)nn3)CN2C(=O)c2cccs2)cc1 | . | . | . | -2 | . | .
CC(C)N1C(=O)S/C(=C\c2ccc(-c3ccc(Cl)c(C(=O)O)c3)o2)C1=O | 4 | . | 3 | 8.2* | 116* | 38*
CCn1c(=O)[nH]c(=O)c2c(N)c(C(=O)c3cc(F)ccc3F)sc21 | 3 | 17 | 0 | 8.7* | 23* | 18*
Cc1oc(=O)c(NC(=O)c2ccccc2)cc1C(=O)c1ccccc1 | 5 | -8 | 4 | 8.2* | 100* | 29*
CN(C)c1ccc(O)c2c1CC1CC3[C@@H](N(C)C)C(=O)C(C(N)=O)=C(O)[C@]3(O)C(=O)C1=C2O (some centres not stated) | -3 | 31 | 4 | 15* | 29* | 10*
SMILES | XBP1 UPR activ | CHOP inhibitor | UPR CHOP act | FXN GAA850 act | GAA30 FXN cntr | FXN GAA850 conf
CC1CCN(S(=O)(=O)c2ccc(NC(=O)Cn3nnc(-c4ccccc4)n3)cc2)CC1 | 2 | 35 | 0 | -2 | . | .
O=C(Nc1ccc(Cl)cc1)Nc1nnc(Cc2ccc([N+](=O)[O-])cc2)s1 | 2 | 0 | -1 | 0 | . | .
N#C/C(=C\c1ccc(N2CCOCC2)o1)c1ccccc1 | 1 | 37 | 2 | 12* | 139* | 45*
Cc1ccc(NC(=O)C(=O)Nc2ccc(C)cn2)nc1 | 1 | -28 | 4 | 4 | . | .
COc1cccc(/C=C/c2ccc3cccc(O)c3n2)c1 | -2 | . | 16 | 8.7* | 4 | 29*
CS(=O)(=O)Nc1cccc(-c2ccc3nncn3c2)c1 | . | . | . | 1 | . | .
CCCNC(=O)C1(C)CCCN(CCOc2ccccc2)C1 (configuration not stated) | . | . | . | -1 | . | .
Nc1nc(Cl)nc2c1ncn2[C@@H]1O[C@H](CO)[C@H](O)C1O (some centres not stated) | . | 8 | . | . | . | .
CCOc1ccc(-c2nc(CCl)cs2)cc1 | 1 | -45 | 4 | 7.6* | 114* | 37*
O=C(Nc1ccc(Cl)cc1)Nc1cccnc1 | 0 | 13 | 7 | 8.4* | 63* | 21*
Cc1c(C(=O)NCC2CCCO2)sc2nc(-c3ccc(F)cc3)cn12 (configuration not stated) | 0 | -3 | 2 | 17* | 61* | 21*
CCCS(=O)(=O)Nc1ccc(N2CCCCC2)c(S(=O)(=O)Nc2ccccc2OC)c1 | -1 | . | -3 | 7.8* | 19 | 9.1*
COc1ccc(NC(=O)Cn2c([N+](=O)[O-])cnc2C)c(OC)c1 | . | . | . | 1 | . | .
COc1ccc(OC(F)(F)F)cc1CC1(C)C(=O)Nc2ccc(-c3ccsc3)cc21 (configuration not stated) | . | . | . | 13* | 17 | 9.0*
COc1ccc(CN2CCC2(C)C(=O)Nc2cccc(NS(C)(=O)=O)c2)c2ccccc12 (configuration not stated) | . | . | . | 17* | 8 | 19*
Oc1ccc(Cl)cc1CNc1ccc(Br)cn1 | 9 | . | 6 | 1 | . | .
Cc1ccc(N2C(=O)N3[C@H](c4ccc(F)cc4)[C@@H]4C(=O)N(C5CCCCC5)C(=O)[C@@H]4[C@]3(Cc3ccccc3)C2=O)cc1 | -1 | . | 1 | 12* | 31* | 11*
COc1cc(CNc2ncnc3c2ncn3[C@H]2CN(Cc3cccc(C(F)(F)F)c3)C[C@@H](CO)O2)cc(OC)c1OC | . | . | . | -6 | . | .
COC(=O)c1ccc(CSC2=NC[C@@H]3[C@@H]4C(=O)N(Cc5ccccc5)C(=O)[C@@H]4[C@](C)(C(=O)OC)N23)cc1 | 3 | . | 1 | 4 | . | .
Cc1ccc(Nc2ncccc2C(N)=O)cc1[N+](=O)[O-] | 10 | -2 | 5 | 10* | 100* | 27*
CCn1c(SCc2ccccc2Cl)nc2nc3c(cc2c1=O)CCCC3 | . | 18 | . | 7.8* | 10 | 12*
COc1ccccc1Nc1ncnc2c1cnn2-c1cccc(C)c1 | 0 | -20 | 6 | 1 | . | .

From PubChem
